Measured values reported in ChEMBL document CHEMBL4828708 (Eur J Med Chem, 2021).
Calls of active or inactive are those of the source. No cut-off for these calls is given here.

Assays:
[1] = molecular target: T1, Adenosine receptor A3 (Homo sapiens, UniProt P0DMS8); assay: Displacement of [3H]NECA from human adenosine A3 receptor expressed in HeLa cell membrane incubated for 180 mins by microplate beta scintillation counting based radioligand inhibition assay; assay type: cell membranes
T1 sequence (P0DMS8 whole entry): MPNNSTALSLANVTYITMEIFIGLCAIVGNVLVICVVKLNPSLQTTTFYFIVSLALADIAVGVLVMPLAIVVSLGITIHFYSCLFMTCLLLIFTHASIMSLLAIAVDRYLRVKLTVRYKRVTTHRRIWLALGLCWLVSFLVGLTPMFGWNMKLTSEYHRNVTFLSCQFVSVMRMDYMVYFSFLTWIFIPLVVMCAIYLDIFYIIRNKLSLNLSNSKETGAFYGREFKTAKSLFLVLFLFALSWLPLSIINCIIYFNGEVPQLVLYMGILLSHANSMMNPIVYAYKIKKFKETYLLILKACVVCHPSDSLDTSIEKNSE

[2] = molecular target: T2, Adenosine receptor A2b (Homo sapiens) (UniProt P29275); assay: Displacement of [3H]DPCPX from human adenosine A2B receptor expressed in HEK cell membrane at 10 uM incubated for 30 mins by microplate beta scintillation counting based radioligand inhibition assay relative to control; assay type: cell membranes; conditions: HEK293
T2 sequence (whole entry): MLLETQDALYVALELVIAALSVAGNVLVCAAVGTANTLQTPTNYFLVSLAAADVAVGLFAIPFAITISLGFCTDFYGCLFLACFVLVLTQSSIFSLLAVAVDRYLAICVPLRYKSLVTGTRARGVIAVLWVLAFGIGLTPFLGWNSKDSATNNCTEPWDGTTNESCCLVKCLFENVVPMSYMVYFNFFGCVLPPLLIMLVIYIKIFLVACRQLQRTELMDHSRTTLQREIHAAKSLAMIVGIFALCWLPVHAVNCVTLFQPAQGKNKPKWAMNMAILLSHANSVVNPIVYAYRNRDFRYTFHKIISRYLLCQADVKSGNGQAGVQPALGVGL

[3] = molecular target: T3, Adenosine receptor A3 (Homo sapiens) (UniProt P0DMS8); assay: Displacement of [3H]NECA from human adenosine A3 receptor expressed in HEK293 cell membrane at 10 uM incubated for 180 mins by microplate beta scintillation counting based radioligand inhibition assay relative to control
T3 sequence (whole entry): T1 sequence (P0DMS8 whole entry)

[4] = molecular target: T4, Adenosine receptor A1 (Homo sapiens, UniProt P30542); assay: Displacement [3H]DPCPX from human adenosine A1 receptor expressed in CHO cell membrane incubated for 60 mins by microplate beta scintillation counting based radioligand inhibition assay; assay type: cell membranes
T4 sequence (P30542 whole entry): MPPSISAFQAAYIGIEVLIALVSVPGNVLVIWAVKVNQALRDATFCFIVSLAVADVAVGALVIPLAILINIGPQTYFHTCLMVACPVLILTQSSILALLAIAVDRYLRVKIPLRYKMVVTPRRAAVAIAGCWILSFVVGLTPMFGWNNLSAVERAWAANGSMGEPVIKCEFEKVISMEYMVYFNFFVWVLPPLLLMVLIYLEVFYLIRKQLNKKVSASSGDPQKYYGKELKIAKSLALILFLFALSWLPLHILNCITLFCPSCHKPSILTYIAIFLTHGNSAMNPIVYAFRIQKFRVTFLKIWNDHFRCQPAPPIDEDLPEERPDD

[5] = tested on: Blood; assay: Inhibition of ADP-stimulated platelet aggregation in human whole blood assessed as decrease in platelet activation measured upto 15 mins by whole blood aggregometry assay; assay type: functional, tissue-based
In short: (§1)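 Human whole blood was pre-incubated 5 min with compound dissolved in 0.1% DMSO, or with 0.1% DMSO alone. Test concentrations were 10, 30 or 50 μM. Aggregation was triggered with 6.4 μM ADP or 1 μg/mL collagen and monitored for up to 15 min on a five-channel Multiplate analyzer. Read-out was area under the aggregation curve, n = 13 donors, paired Student's t-test.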

[6] = tested on: Blood; assay: Inhibition of thrombus in human whole blood measured after 10 mins by microscopic analysis; assay type: functional, tissue-based
In short: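 Citrated human blood labelled with anti-CD61-PE, given compound or 0.1% DMSO 5 min beforehand, recalcified with 1 mM CaCl2, then perfused through type I collagen-coated channels at 20 dyn/cm2 for 5 min. Fluorescent thrombus area summed per donor (thrombi >50 μm2). Paired t-test, n = 9.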

[7] = molecular target: T5, Adenosine receptor A2a (Homo sapiens, UniProt P29274); assay: Displacement of [3H]CGS21680 from human adenosine A2A receptor expressed in HEK293 cell membrane incubated for 30 mins by microplate beta scintillation counting based radioligand inhibition assay
[8] = tested on: Blood; assay: Inhibition of collagen-stimulated platelet aggregation in human whole blood assessed as decrease in platelet activation measured upto 15 mins by whole blood aggregometry assay; assay type: functional, tissue-based; in short: as §1
[9] = molecular target: T6, Adenosine receptor A2b (Homo sapiens, UniProt P29275); assay: Displacement of [3H]DPCPX from human adenosine A2B receptor expressed in HEK cell membrane incubated for 30 mins by microplate beta scintillation counting based radioligand inhibition assay; assay type: cell membranes
T6 sequence (P29275 whole entry): T2 sequence (whole entry)

[10] = molecular target: T5, Adenosine receptor A2a; assay: Displacement of [3H]ZM241385 from human adenosine A2A receptor expressed in HeLa cells by beta scintillation counting analysis; assay type: cell-based

T5 sequence (P29274 whole entry): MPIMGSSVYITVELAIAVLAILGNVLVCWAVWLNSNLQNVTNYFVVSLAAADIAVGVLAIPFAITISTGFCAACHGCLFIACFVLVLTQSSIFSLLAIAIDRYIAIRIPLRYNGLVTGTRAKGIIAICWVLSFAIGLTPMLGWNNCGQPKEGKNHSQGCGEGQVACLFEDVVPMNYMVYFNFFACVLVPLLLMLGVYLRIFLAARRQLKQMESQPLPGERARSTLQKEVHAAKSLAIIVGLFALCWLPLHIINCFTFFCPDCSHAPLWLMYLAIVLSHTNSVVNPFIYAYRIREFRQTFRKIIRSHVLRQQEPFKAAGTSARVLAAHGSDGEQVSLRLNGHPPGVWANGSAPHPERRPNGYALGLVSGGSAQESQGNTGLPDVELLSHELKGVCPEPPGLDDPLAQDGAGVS

| Structure (SMILES) | Ki [1] [nM] | inhibition [3] [%] | Ki [4] [nM] | further results |
| --- | --- | --- | --- | --- |
| Nc1ncnc2c1nc(C#Cc1ccccc1)n2[C@@H]1O[C@H](CO)[C@@H](O)[C@H]1O | 856 | – | – | – |
| Nc1ncnc2c1ncn2[C@H]1C[C@H](O)[C@@H](CO)O1 | – | 5 | – | inhibition [2]: 12% |
| OC[C@H]1O[C@@H](n2cnc3c(NCCCCc4ccccc4)ncnc32)[C@H](O)[C@@H]1O | – | – | 864 | – |
| Nc1ncnc2c1nc(CCc1ccccc1)n2[C@H]1C[C@H](O)[C@@H](CO)O1 | – | 44 | – | – |
| OC[C@H]1O[C@@H](n2cnc3c(NCCCc4ccccc4)ncnc32)[C@H](O)[C@@H]1O | 54.6 | – | 78.8 | inhibition [5]: Active; inhibition [6]: Active |
| Nc1nc(CCc2ccccc2)nc2c1ncn2[C@@H]1O[C@H](CO)[C@@H](O)[C@@H]1O | – | 54 | – | – |
| OC[C@H]1O[C@@H](n2cnc3c(NCCCc4ccccc4)nc(Cl)nc32)C[C@@H]1O | 8770 | – | 13300 | inhibition [2]: 1% |
| Nc1ncnc2c1nc(CCc1ccccc1)n2[C@@H]1O[C@H](CO)[C@@H](O)[C@H]1O | – | 8 | – | – |
| CCNC(=O)[C@H]1O[C@@H](n2cnc3c(NCCCCc4ccccc4)ncnc32)[C@H](O)[C@@H]1O | – | – | 803 | – |
| Nc1nc(C#Cc2ccccc2)nc2c1ncn2[C@@H]1O[C@H](CO)[C@@H](O)[C@H]1O | 42 | – | 646 | Ki [7]: 1040 nM |
| Nc1ncnc2c1ncn2[C@@H]1O[C@H](CO)[C@@H](O)[C@H]1OCOCCCc1ccccc1 | – | 29 | – | – |
| Nc1nc(C#Cc2ccccc2)nc2c1ncn2[C@@H]1O[C@H](CO)[C@@H](O)[C@@H]1O | 1230 | – | – | – |
| Nc1nc(CCc2ccccc2)nc2c1ncn2[C@@H]1O[C@H](CO)[C@@H](O)[C@H]1O | 8610 | – | 1940 | – |
| CCNC(=O)[C@H]1O[C@@H](n2cnc3c(NCCCc4ccccc4)ncnc32)[C@H](O)[C@@H]1O | 4.5 | – | – | inhibition [5]: Active; inhibition [8]: Active; Ki [9]: 1380 nM; IC50 [10]: 14600 nM |
| Nc1ncnc2c1nc(C#Cc1ccccc1)n2[C@H]1C[C@H](O)[C@@H](CO)O1 | 879 | – | – | Ki [7]: 1990 nM |
